# ChEMBL document CHEMBL3997773, “Synthesis of C-4-Substituted Steviol Derivatives and Their Inhibitory Effects against Hepatitis B Virus” (J Nat Prod, 2016)
# Active and inactive are the calls of the source. No cut-off for these calls is given here.
# Legend:
# Huh-7 [1] = experiment: Effect on IKKalpha protein expression in human HuH7 cells transfected with pHBV1.2 at 2.5 ug/ml after 2 days by immunoblot method relative to control; assay type: functional
# Outline: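 HBV adw2 genome plasmid pHBV1.2 transfected into Huh7 for 2 days, then 2.5, 5 or 10 μg/mL for another 2 days. Whole-cell protein extracted with protease inhibitors, then SDS-PAGE immunoblot for NF-κB and MAPK pathway proteins. Blots are representative of three sets of experiments.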
# [2] = target: Transcription factor p65 (Homo sapiens) (UniProt Q04206); experiment: Decrease in NF-kB p65 phosphorylation in human HuH7 cells transfected with pHBV1.2 at 5 ug/ml after 2 days by immunoblot method relative to control; assay type: cell-based
# Sequence of Transcription factor p65 (Homo sapiens) (Q04206 whole entry): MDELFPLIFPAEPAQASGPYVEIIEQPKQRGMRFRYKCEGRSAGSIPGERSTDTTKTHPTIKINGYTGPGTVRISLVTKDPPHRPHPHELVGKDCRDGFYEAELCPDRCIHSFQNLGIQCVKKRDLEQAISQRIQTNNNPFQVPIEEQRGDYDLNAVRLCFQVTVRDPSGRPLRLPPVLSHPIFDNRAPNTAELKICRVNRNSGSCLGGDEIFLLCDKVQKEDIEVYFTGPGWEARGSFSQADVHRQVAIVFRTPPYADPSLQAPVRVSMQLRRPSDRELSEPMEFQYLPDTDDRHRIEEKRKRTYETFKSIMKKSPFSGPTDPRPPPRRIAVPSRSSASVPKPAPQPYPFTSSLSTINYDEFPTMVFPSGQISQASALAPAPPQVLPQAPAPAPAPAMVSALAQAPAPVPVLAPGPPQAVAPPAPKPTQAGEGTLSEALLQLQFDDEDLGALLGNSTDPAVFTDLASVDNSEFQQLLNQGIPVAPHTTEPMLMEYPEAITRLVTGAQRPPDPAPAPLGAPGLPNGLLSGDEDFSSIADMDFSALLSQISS
# Outline: (§1)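 Huh7 cells were transfected with pHBV1.2 for 2 days, then treated at 2.5, 5 or 10 μg/mL for another 2 days. Whole-cell protein was extracted with protease inhibitors. NF-κB p65/p50, phospho-p65, IKKα/β and IκBα/phospho-IκBα were detected by immunoblot. Blots are representative of three experiments.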
# [3] = target: Mitogen-activated protein kinase; ERK1/ERK2 (Homo sapiens) (UniProt P27361+P28482); experiment: Decrease in ERK1/2 phosphorylation in human HuH7 cells transfected with pHBV1.2 at 2.5 to 10 ug/ml after 2 days by immunoblot method
# Sequence of Mitogen-activated protein kinase; ERK1/ERK2 (Homo sapiens) (P27361 whole entry, looked up): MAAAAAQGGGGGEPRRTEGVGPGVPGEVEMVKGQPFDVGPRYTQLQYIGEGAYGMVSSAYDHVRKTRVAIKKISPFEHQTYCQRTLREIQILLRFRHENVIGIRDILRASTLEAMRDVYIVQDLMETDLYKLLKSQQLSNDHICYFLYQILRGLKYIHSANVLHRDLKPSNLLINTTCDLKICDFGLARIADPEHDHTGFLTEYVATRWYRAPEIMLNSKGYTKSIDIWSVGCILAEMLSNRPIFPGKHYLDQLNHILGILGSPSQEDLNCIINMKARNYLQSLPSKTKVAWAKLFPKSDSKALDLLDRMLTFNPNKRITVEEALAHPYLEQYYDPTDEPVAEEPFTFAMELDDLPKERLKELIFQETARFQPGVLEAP
# Sequence of Mitogen-activated protein kinase; ERK1/ERK2 (Homo sapiens) (P28482 whole entry, looked up): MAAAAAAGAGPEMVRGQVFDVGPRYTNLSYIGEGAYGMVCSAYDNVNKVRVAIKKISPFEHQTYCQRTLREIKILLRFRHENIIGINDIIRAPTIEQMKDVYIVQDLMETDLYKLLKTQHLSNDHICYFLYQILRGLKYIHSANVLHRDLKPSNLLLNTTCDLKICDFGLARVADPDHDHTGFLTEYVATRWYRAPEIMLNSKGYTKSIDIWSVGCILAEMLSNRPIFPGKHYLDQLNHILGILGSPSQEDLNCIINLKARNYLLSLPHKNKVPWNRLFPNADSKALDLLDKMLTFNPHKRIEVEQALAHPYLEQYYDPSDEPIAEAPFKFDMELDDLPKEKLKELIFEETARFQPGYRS
# Huh-7 [4] = experiment: Decrease in NF-kB p65 protein expression in human HuH7 cells transfected with pHBV1.2 at 10 ug/ml after 2 days by immunoblot method relative to control; assay type: functional; outline: as §1
# Huh-7 [5] = experiment: Decrease in p38 MAPK protein expression in human HuH7 cells transfected with pHBV1.2 at 10 ug/ml after 2 days by immunoblot method relative to control
# Hepatitis B virus = experiment: Decrease in HBV S promoter activity infected in human HuH7 cells cotransfected with pHBV1.2 at 10 ug/ml after 24 hrs by luciferase reporter gene assay; assay type: cell-based
# Outline: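 Huh7 cells were seeded for 24 h, then cotransfected with pHBV1.2, pRLSV40 and a pGL4.17-based Core (nt 1636-1851), S (nt 3114-220), PreS (nt 2438-2855) or X (nt 1071-1357) promoter-luciferase construct for 24 h. Cells were then treated at 10 μg/mL for 24 h and lysates were assayed for luciferase. Mean ± SD, n = 3.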
# [6] = target: T1, NF-kappa-B inhibitor alpha (Homo sapiens) (UniProt P25963); experiment: Decrease in IKBalpha phosphorylation in human HuH7 cells transfected with pHBV1.2 at 2.5 ug/ml after 2 days by immunoblot method relative to control; assay type: cell-based; outline: as §1
# T1 sequence (whole entry): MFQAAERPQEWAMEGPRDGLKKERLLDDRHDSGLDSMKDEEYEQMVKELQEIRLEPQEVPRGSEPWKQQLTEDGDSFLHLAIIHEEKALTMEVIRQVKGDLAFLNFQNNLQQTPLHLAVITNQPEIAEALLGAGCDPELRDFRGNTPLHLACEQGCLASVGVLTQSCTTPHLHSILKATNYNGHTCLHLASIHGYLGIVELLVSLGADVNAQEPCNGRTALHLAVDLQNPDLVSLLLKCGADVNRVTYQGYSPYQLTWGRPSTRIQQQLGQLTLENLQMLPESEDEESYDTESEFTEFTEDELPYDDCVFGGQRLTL
# [7] = Effect on ISRE (unknown origin) promoter activity expressed in human HuH7 cells cotransfected with pHBV1.2 at 10 ug/ml after 24 hrs by luciferase reporter gene assay; assay type: cell-based
# Outline: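 Huh7 seeded in 24-well plates for 24 h. They were cotransfected with pHBV1.2 plus a luciferase reporter carrying the AP-2 (pAP2-Luc) or ISRE (pISRE-Luc) element, at 1 μg/well, and pRLSV40, in serum-free DMEM for 24 h. After a PBS wash, cells were placed in DMEM with 2% FBS and treated with 10 μg/mL. Luciferase was read from lysates; mean ± SD, n = 3.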
# Huh-7 [8] = experiment: Decrease in NF-kB p50 protein expression in human HuH7 cells transfected with pHBV1.2 at 10 ug/ml after 2 days by immunoblot method relative to control; assay type: functional; outline: as §1
# [9] = Antiviral activity against Hepatitis B virus subtype adw2 infected in human HuH7 cells assessed as inhibition of viral DNA replication by RT-PCR method; assay type: functional, cell-based; conditions: Huh-7
# [10] = system: Hepatitis B virus subtype adw2; experiment: Antiviral activity against Hepatitis B virus subtype adw2 infected in human HuH7 cells assessed as inhibition of HBeAg secretion after 3 days by EIA; assay type: functional, cell-based
# Outline: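 HBV-expressing Huh7 cells were given 2.5, 5 or 10 μg/mL for 3 days. HBsAg and HBeAg in the conditioned medium were measured by enzyme immunoassay. Mean ± SD, n = 3, compared with untreated cells.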
# [11] = target: Transcription factor p65 (Homo sapiens) (UniProt Q04206); experiment: Decrease in NF-kB p65 phosphorylation in human HuH7 cells transfected with pHBV1.2 at 10 ug/ml after 2 days by immunoblot method relative to control; assay type: cell-based; outline: as §1
# Huh-7 [12] = experiment: Decrease in IKKalpha protein expression in human HuH7 cells transfected with pHBV1.2 at 10 ug/ml after 2 days by immunoblot method relative to control; assay type: functional; outline: as §1
# Huh-7 [13] = experiment: Decrease in IKBalpha protein expression in human HuH7 cells transfected with pHBV1.2 at 2.5 ug/ml after 2 days by immunoblot method relative to control; assay type: functional; outline: as §1
# Huh-7 [14] = experiment: Decrease in IKKalpha protein expression in human HuH7 cells transfected with pHBV1.2 at 5 ug/ml after 2 days by immunoblot method relative to control; assay type: functional; outline: as §1
# Huh-7 [15] = experiment: Decrease in p38 MAPK protein expression in human HuH7 cells transfected with pHBV1.2 at 5 ug/ml after 2 days by immunoblot method relative to control
# Huh-7 [16] = experiment: Decrease in IKKbeta protein expression in human HuH7 cells transfected with pHBV1.2 at 10 ug/ml after 2 days by immunoblot method relative to control; assay type: functional; outline: as §1
# [17] = system: Hepatitis B virus subtype adw2; experiment: Antiviral activity against Hepatitis B virus subtype adw2 infected in human HuH7 cells assessed as reduction in major S/preS RNA level at 2.5 to 10 ug/ml after 2 days by northern blot method; assay type: functional, cell-based
# Outline: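 After pHBV1.2 transfection of Huh7 cells for 2 days, cells were treated at 2.5, 5 or 10 μg/mL for 2 more days. Total RNA was Northern-blotted with an HBV whole-genome DNA probe. GAPDH served as loading control and β-gal marked transfection efficiency. Bands from three experiments were quantified by densitometry and normalized to GAPDH.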
# [18] = Antiviral activity against Hepatitis B virus subtype adw2 infected in human HuH7 cells assessed as reduction in HBx level at 10 ug/ml after 2 days by immunoblot method relative to control; assay type: functional
# Outline: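 Huh7 cells were transfected with pHBV1.2 (1.2-fold HBV adw2 genome) for 2 days, then exposed to 2.5, 5 or 10 μg/mL for another 2 days. Whole-cell protein was extracted with protease inhibitors. SHBs, HBcAg and HBx were detected by immunoblot, with α-tubulin for comparison.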
smiles,measurement,setting,value
C=C1C[C@@]23CC[C@H]4[C@@](C)(CCC[C@@]4(C)NC(=O)NCCCC)[C@@H]2CC[C@]1(O)C3,fold change (FC),Huh-7 [1],1.1
same,fold change (FC),[2],0.88
same,Activity,[3],Active
same,fold change (FC),Huh-7 [4],0.33
same,fold change (FC),Huh-7 [5],0.33
same,Activity,Hepatitis B virus,Active
same,fold change (FC),[6],0.97
same,Activity,[7],inactive
same,fold change (FC),Huh-7 [8],0.26
same,IC50,[9],16.9 µM
same,inhibition,[10],Dose-dependent effect
same,fold change (FC),[11],0.23
same,fold change (FC),Huh-7 [12],0.46
same,fold change (FC),Huh-7 [13],0.97
same,fold change (FC),Huh-7 [14],1.01
same,fold change (FC),Huh-7 [15],0.98
same,fold change (FC),Huh-7 [16],0.33
same,Activity,[17],Active
same,fold change (FC),[18],0.15
